# Compounds with a hit are over-represented: about 4.5% of the library has one in this group of screens.
# PERK inhibitor: blocks human PERK kinase; inhibition, % at 5.6 µM; 220,000 compounds, 0.17% hits; Q9NZJ5; AID 1416; CHO PERK-DD fusion, SEAP luminescence translation reporter;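 active = inhibition above the mean inhibition of all tested compounds plus 3 SD, set separately per screening campaign, cut at about 2.9% in these data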;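 also: PERK kinase domain activated by AP20187 dimerizer at 100 nM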
# AHR activator: human AHR activation | P35869 | AHR-responsive luciferase reporter cells, luminescence | activation, % at 5 µM | 320,000 compounds, 2.5% hits | AID 2796; in the data active = activation above about 47%
# STAT1 act: activators of IFN-gamma induced STAT1 signaling; 200,000 compounds, 2.6% hits; NIH 3T3 STAT1-luciferase reporter, luminescence; 100% = IFN-gamma alone, no compound; activation (% of control), % at 5.5 µM;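 active = activation above the screen-wide mean activation plus 3 SD, cut at about 130% in these data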
# NF-kB expr up: raises NF-kB expression in human neuronal cells; NF-kB reporter expression; stronger effect = higher value; AID 1239; fold change at 12.5 µM; 190,000 compounds, 1.6% hits; in the data active = fold change above about 3.3
# MDM2 E3 inh: inhibitors of human Mdm2 E3 ubiquitin ligase; 210,000 compounds, 0.11% hits; AID 1230; cell-based MDM2 ubiquitination luciferase reporter, 2 h; 0 = plate control, 100 = twice control, blank-subtracted; signal enhancement, % at 5 µM; Q00987;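 active = signal enhancement of 30% or more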;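 also: luminescence tracks abundance of the self-degrading MDM2-luciferase fusion protein; higher signal means inhibition of MDM2 E3 ligase activity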
#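 Material: stable MDM2–luciferase fusion reporter cells / Quantity: 2000 cells/well / Dosing: single 5 µM compound dose, 0.2% final DMSO / Buffer or medium: DMEM / Schedule: 4 h cell settling then 2 h compound exposure, 37 °C / Detection: luminescence with SteadyLite reagent, 15 min at room temperature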
# APP 5'UTR act: activates APP 5'UTR luciferase reporter | 190,000 compounds, 1% hits | AID 1276 | activation, % at 2 µM | SH-SY5Y APP 5'UTR luciferase reporter, luminescence; zero percent = DMSO vehicle wells;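 active = activation above a set limit, based on mean plus 3 SD of controls, cut at about 140% in these data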
# Hits are given with their value; 0 = inactive; - = no result given.
SMILES,PERK inhibitor,AHR activator,STAT1 act,NF-kB expr up,MDM2 E3 inh,APP 5'UTR act
Cc1ccc2nc(-c3cccc(S(=O)(=O)N(C)C)c3)cn2c1,0,0,136,0,0,0
CC(=O)Nc1ccc(C(=O)NNC(=O)C2C3CCCCC32)cc1 (stereo unspecified),-,0,-,-,-,-
O=C(COc1ccc2c(c1)CCC2)N1CCc2ccccc21,0,0,133.6,0,0,0
COc1ccc(C(=O)NCCSc2ccccc2)cc1OC,0,0,134,0,0,0
O=C(Nc1ccccc1-c1ccccc1)c1cccc([N+](=O)[O-])c1,0,56.0,0,0,0,0
OCCOCCn1c(C2CCCN2c2nc(-c3ccc(F)cc3)cs2)nc2cc(Cl)c(Cl)cc21 (stereo unspecified),-,0,-,-,-,-
CCNC(=O)c1c(O)c2c([nH]c1=O)CCCC2,0,0,-,-,-,-
COc1ccccc1C(=O)N/N=C/c1c[nH]c2ccccc12,-,0,-,-,-,-
FC(F)(F)c1ccc(C2Nc3cccc4cccc(c34)N2)cc1,0,-,0,0,0,0
COc1ccc2cc(/C=N/O)c(Cl)nc2c1,0,0,129,0,0,0
N/C(=N\OC(=O)c1cccc(Cl)c1)c1ccncc1,0,0,141,0,0,0
Cc1[nH]n(-c2cccc(Cl)c2)c(=O)c1C=NCC(C)C,0,0,144.3,0,0,0
O=C1C(C=Nc2ccc(F)cc2)=C(O)c2ccccc21,0,0,148.6,7.14,0,148.0
COc1ccccc1/C=C/C(=O)NCC(=O)N=Nc1c(O)[nH]c2ccccc12,-,0,-,-,-,-
COc1ccc(C#Cc2c(C=O)n(C)c3ccccc23)cc1,-,73.4,-,-,-,-
COc1cc2ccccc2cc1C(=O)NC1CCCCC1,-,0,-,-,-,-
O=C(COC(=O)c1ccc(Br)c(S(=O)(=O)N2CCOCC2)c1)NCCc1ccccc1,-,0,-,-,-,-
CCc1ccc(C(=O)Nc2nc3ccccc3[nH]2)cc1,-,51.1,-,-,-,-
O=C(CCc1ccccc1)Nc1ccccc1F,0,0,144,3.5,0,-
Cc1ccc(C(=O)Nc2c(C)cc(-c3ccccc3)oc2=O)cc1,0,0,0,0,0,0
Cc1ccc(-c2csc(NC(=O)/C=C/c3ccco3)c2C(=O)O)cc1,0,0,138,0,0,0
Cc1ccc2nc(SCC(=O)NC3CCS(=O)(=O)C3)[nH]c2c1 (stereo unspecified),-,0,-,-,-,-
O=C(CCc1nnc(-c2ccc3c(c2)OCO3)o1)N1CCC(c2ccc(F)cc2)C1 (stereo unspecified),0,0,134,0,0,0
CC(C)(C)c1ccc(OCCCC(=O)N2CCOCC2)cc1,0,0,132,0,0,0
COc1ccc2nc(NC(=O)CCc3ccc(OC)c(OC)c3)sc2c1,0,0,0,0,0,0
SMILES,PERK inhibitor,AHR activator,STAT1 act,NF-kB expr up,MDM2 E3 inh,APP 5'UTR act
CCc1ccc(-c2ccc(C(=O)C(F)(F)F)[nH]2)cc1,0,0,0,4.5,0,179
CC(C)C(=O)Nc1ncc(Cc2ccccc2Cl)s1,0,0,0,0,0,0
Clc1ccc(-c2csc(N3CCCCCC3)n2)cc1,-,0,-,-,-,-
Cc1ccc2oc(-c3cccc(NC(=S)NC(=O)c4cccs4)c3)nc2c1,0,0,0,0,0,0
CCCN(Cc1cc2cc(C)ccc2[nH]c1=O)C(=O)c1cccc([N+](=O)[O-])c1,0,0,-,-,0,-
O=C(Nc1nnc(CCc2ccccc2)s1)c1ccccc1F,-,0,-,-,-,-
COc1cc(OC)cc(C(=O)Nc2ccc(Cn3ccnc3)cc2)c1,-,0,-,-,-,-
O=C(NNC(=O)c1cc2ccccc2o1)c1ccncc1,-,0,-,-,-,-
Cc1ccc(O)c(C(=O)c2cnn(C(=O)COc3ccccc3C#N)c2)c1,0,0,-,-,0,-
Cc1cccc(C)c1NC(=S)NC(=O)c1ccc(Br)o1,0,69.2,0,0,0,0
Cc1ccc([N+](=O)[O-])cc1NC(=O)c1ccc(-c2ccccc2)cc1,0,67.1,0,0,0,0
COc1cccc(OC)c1C(=O)Nc1ccc2c(c1)Cc1ccccc1-2,0,75,0,0,0,0
Cc1ccc(-c2noc(CSc3nc(N)cc(N)n3)n2)cc1,0,0,0,3.44,0,0
Cc1cccc(NC(=O)/C=C/c2cccs2)n1,0,0,149.3,4.97,0,169.6
c1ccc(-n2ncc3c(NCc4cccnc4)ncnc32)cc1,0,0,0,0,0,0
CC(C)(C)C(=O)Nc1nc2cc3c(cc2s1)OCO3,0,0,-,-,0,-
C/C(=N\Nc1ncc(Cl)cc1Cl)c1ccccn1,0,-,0,0,0,0
CNc1ccccc(-c2ccc3cc4c(cc3n2)OCO4)c1=O,0,70,0,0,0,0
